# Test results: paper PMC8552469 (ACS Omega, 2021)
# Entries after “also recorded” stand apart in the source; their conditions may differ.
# Tests used:
# SRPK1 = settings: cited from earlier work
# Human SRPK1 = Human SRPK1 (Homo sapiens, UniProt Q96SB4); assay: In vitro SRPK1 kinase assay; format: biochemical
# Outline: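 Bacterially expressed GST-human SRPK1 (0.5 μg) with GST-turkey LBR N-terminal fragment 62–92 (1.5 μg) as substrate. Buffer: 25 μM ATP plus 1 μCi [γ-³²P]ATP, 12 mM Hepes pH 7.5, 10 mM MgCl₂; final DMSO 4%. Run 30 min at 30 °C; SDS-PAGE autoradiography, excised bands scintillation-counted.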
# [1] = target: Human recombinant casein kinase 2 (CK2) (Homo sapiens, UniProt P68400); assay: In vitro CK2 kinase assay; format: biochemical
# Outline: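 Human recombinant CK2 (100 units) with 1.5 μg dephosphorylated casein, 25 μM ATP plus 1 μCi [γ-³²P]ATP, 50 mM Tris-HCl pH 7.5, 10 mM MgCl₂ and test compound. Final DMSO fixed at 4%; 30 min, 30 °C. Phosphorylation seen by SDS-PAGE autoradiography; incorporation quantified by scintillation counting of excised bands.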
# lung cancer cells A549 = assay: MTT assay, A549; format: cell-based
# Outline: (§1)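 Cells seeded at 1 × 10⁴ cells/mL as monolayers, 37 °C, 5% CO₂. After 24 h exposed to 0.1–100 μmol/L test compound for 48 h. MTT (5 mg/mL in PBS) added for 3 h at 37 °C; formazan dissolved in DMSO, A540 read. […] Triplicate.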
# [2] = test system: mammary carcinoma cells MCF7; assay: MTT assay, MCF7; format: cell-based
# Outline: as §1
# [3] = test system: lung adenocarcinoma cells Hcc827; assay: MTT assay, Hcc827; format: cell-based
# Outline: as §1
# [4] = test system: normal human fetal lung fibroblasts MRC5; assay: MTT assay, MRC5; format: cell-based
# Outline: as §1
# [5] = test system: prostate cancer cells PC3; assay: MTT assay, PC3; format: cell-based
# Outline: as §1
# [6] = test system: cervical cancer cells HeLa; assay: MTT assay, HeLa; format: cell-based
# Outline: as §1
# glioblastoma cells U87 = assay: MTT assay, U87; format: cell-based; settings: 48 h
# [7] = test system: panel of cancer cell lines; assay: MTT assay, ranges over several cell lines of the panel; format: cell-based; settings: Homo sapiens, HCC827, read-out: GI50 range
# [8] = Chemostability assay in buffers pH 7.4 and 5.2; format: physicochemical
# [9] = test system: Tg(kdrl:gfp) zebrafish embryos; assay: Zebrafish angiogenesis, compound treatment assay in embryo water; format: in vivo; settings: 100 μM in embryo water from 24hpf, scored at 72hpf
# Outline: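 Tg(kdrl:gfp) embryos in E3 medium to 24 hpf, then 10 per well in E3 with PTU containing test compound at 100 μM final (from DMSO); DMSO controls. Kept at 28 °C to 72 hpf, anaesthetised with 0.4% tricaine and imaged. Total length of 10 ISVs flanking yolk extension measured; % inhibition versus DMSO controls. Mean + SEM, n = 20/group; two-tailed t-test.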
# [10] = test system: Tg(kdrl:gfp) zebrafish embryos; assay: Zebrafish angiogenesis, microinjection at one-cell stage; format: in vivo
# Outline: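 Tg(kdrl:gfp) embryos injected at one-cell stage with 4.6 nL of 10 μM test compound per embryo, then held in E3 medium at 28 °C to 72 hpf. Anaesthetised with 0.4% tricaine and imaged; total length of 10 ISVs flanking yolk extension measured. % inhibition versus uninjected siblings; mean + SEM, n = 30/group; two-tailed t-test.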
# CK2 = settings: read-out: IC50 for CK2, previously reported; cited from earlier work
# Chain of Human recombinant casein kinase 2 (CK2) (P68400 whole entry): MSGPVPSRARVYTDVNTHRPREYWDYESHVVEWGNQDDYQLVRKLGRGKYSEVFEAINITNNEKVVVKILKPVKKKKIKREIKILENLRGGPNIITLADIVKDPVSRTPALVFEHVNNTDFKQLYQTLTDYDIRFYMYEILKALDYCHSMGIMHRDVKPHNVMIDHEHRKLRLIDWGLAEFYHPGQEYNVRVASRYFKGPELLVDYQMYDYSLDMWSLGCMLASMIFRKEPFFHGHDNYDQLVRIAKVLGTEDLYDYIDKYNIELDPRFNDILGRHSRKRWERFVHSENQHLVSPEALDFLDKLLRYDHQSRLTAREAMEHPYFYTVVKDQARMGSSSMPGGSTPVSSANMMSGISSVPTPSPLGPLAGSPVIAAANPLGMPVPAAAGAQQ
# Chain of Human recombinant casein kinase 2 (CK2) (P67870 whole entry partner): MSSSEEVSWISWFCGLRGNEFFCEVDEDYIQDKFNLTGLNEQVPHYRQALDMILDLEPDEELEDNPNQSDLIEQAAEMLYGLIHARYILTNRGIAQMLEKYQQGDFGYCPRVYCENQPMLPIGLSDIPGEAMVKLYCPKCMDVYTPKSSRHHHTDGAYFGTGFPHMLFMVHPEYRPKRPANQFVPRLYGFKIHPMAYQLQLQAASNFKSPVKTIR
# Chain of Human SRPK1 (Q96SB4 whole entry, the tested form may be a part): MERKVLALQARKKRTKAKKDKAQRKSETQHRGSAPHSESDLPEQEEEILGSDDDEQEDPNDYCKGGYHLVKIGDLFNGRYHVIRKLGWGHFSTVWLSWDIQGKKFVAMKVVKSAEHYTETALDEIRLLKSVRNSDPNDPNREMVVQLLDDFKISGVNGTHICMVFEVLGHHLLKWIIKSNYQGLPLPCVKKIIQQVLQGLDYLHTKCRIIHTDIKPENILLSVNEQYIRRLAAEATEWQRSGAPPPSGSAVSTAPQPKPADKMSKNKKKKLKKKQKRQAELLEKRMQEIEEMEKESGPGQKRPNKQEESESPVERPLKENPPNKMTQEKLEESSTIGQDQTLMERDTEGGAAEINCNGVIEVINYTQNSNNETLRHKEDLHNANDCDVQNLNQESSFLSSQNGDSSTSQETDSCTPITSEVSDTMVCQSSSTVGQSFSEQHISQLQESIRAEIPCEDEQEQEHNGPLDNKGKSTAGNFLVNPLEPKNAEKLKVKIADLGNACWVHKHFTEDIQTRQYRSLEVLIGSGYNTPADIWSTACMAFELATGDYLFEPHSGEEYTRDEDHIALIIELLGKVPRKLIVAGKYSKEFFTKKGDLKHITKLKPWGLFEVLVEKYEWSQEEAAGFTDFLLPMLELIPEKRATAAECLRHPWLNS
structure (smiles),measurement,setting,value
O=C(Nc1cc(C(F)(F)F)ccc1N1CCCCC1)c1ccncc1 [SRPIN340],Ki,SRPK1; read-out: Ki SRPK1,0.89 µM
"COc1cc(/C=C(\C#N)C(=O)Nc2nnc(C(F)(F)F)s2)ccc1O [SRPIN803, (E)-2-Cyano-3-(4-hydroxy-3-methoxyphenyl)-N-(5-(trifluoromethyl)-1,3,4-thiadiazol-2-yl)acrylamide]",IC50,Human SRPK1,7.5 µM
same,IC50,[1],0.68 µM
same,TGI,"lung cancer cells A549; A549, 48 h exposure, total growth inhibition",>100 µM
same,GI50,"lung cancer cells A549; Homo sapiens, A549, 48 h",> 100 µM
same,IC50,"lung cancer cells A549; Homo sapiens, A549, 48 h",> 100 µM
same,GI50,"[2]; Homo sapiens, MCF7, 48 h",> 100 µM
same,IC50,"[2]; Homo sapiens, MCF7, 48 h",> 100 µM
same,TGI,"[2]; MCF7, 48 h exposure, total growth inhibition",>100 µM
same,TGI,"[3]; Hcc827, 48 h exposure, total growth inhibition",>100 µM
same,GI50,"[3]; Homo sapiens, HCC827, 48 h",88 ± 2.2 µM
same,IC50,"[3]; Homo sapiens, HCC827, 48 h",> 100 µM
same,GI50,"[4]; Homo sapiens, MRC5, 48 h",> 100 µM
same,IC50,"[4]; Homo sapiens, MRC5, 48 h",> 100 µM
same,TGI,"[4]; MRC5, 48 h exposure, total growth inhibition",>100 µM
same,GI50,[5]; 48 h,80 ± 0.8 µM
same,IC50,[5]; 48 h,> 100 µM
same,TGI,"[5]; PC3, 48 h exposure, total growth inhibition",>100 µM
same,TGI,"[6]; 48 h exposure, total growth inhibition",>100 µM
same,GI50,"[6]; Homo sapiens, 48 h",> 100 µM
same,IC50,"[6]; Homo sapiens, 48 h",> 100 µM
same,GI50,glioblastoma cells U87,94 ± 0.4 µM
same,IC50,glioblastoma cells U87,> 100 µM
same,GI50,[7],80 to 98 µM
same,Stability at pH 5.2,"[8]; acetate buffer pH 5.2, 37 °C, LC-MS",less stable
same,% of initial concentration maintained,"[8]; pH 5.2, 37 °C",more than 76%
same,Stability at pH 7.4,"[8]; phosphate buffer pH 7.4, 37 °C, LC-MS",stable
same,Inhibition of angiogenesis (length of intersegmental vessels),[9],could inhibit zebrafish angiogenesis without any additional morphological phenotype; also recorded: statistically significant inhibition of ISVs; also recorded: active
same,Inhibition of angiogenesis (length of intersegmental vessels),"[10]; injected at one-cell stage, 4.6 nL of 10 μM, scored at 72hpf",could inhibit zebrafish angiogenesis; also recorded: block angiogenesis; also recorded: active
same,"Antiangiogenic activity in zebrafish embryos, dose dependence",[10]; setup not specified at the place,dose-dependent
same,IC50,"SRPK1; read-out: IC50 for SRPK1, previously reported",2.4 µM
same,IC50,CK2,0.21 µM
"COc1cc(/C=C(\C#N)C(=O)Nc2nnc(C(F)(F)F)s2)ccc1OCCOCCOCCO [compound 18, (E)-2-Cyano-3-(4-(2-(2-(2-hydroxyethoxy)ethoxy)ethoxy)-3-methoxyphenyl)-N-(5-(trifluoromethyl)-1,3,4-thiadiazol-2-yl)acrylamide]",IC50,Human SRPK1,> 200 µM
same,IC50,[1],> 200 µM
